From ChEMBL document CHEMBL3525944, “Nonlinear pharmacokinetics of 5-methoxy-N,N-dimethyltryptamine in mice” (Drug Metab Dispos, 2011)

Key:
[1] = Half life in wild-type FVB/N mouse at 2 mg/kg, iv by LC-MS/MS analysis; assay type: ADME, organism-based; design: dose 2 mg/kg, route intravenous; conditions: in vivo
Outline: (§1)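 Male 8-week FVB/N wild-type or CYP2D6-humanized mice (25-30 g) given 5-MeO-DMT oxalate in saline i.v. at 5 µL/g body weight. Serum collected 0-180 min, N = 3 per time point, proteins precipitated with ice-cold acetonitrile containing internal standard, LC-MS/MS. Noncompartmental analysis of composite mean data; t1/2 = 0.693/terminal slope; Vss = CL×AUMC/AUC, CL = dose/AUC0→∞.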

[2] = tested on: Serum; experiment: Drug recovery in wild-type FVB/N mouse serum by LC-MS/MS analysis; assay type: ADME, cell-free
[3] = tested on: Mus musculus; experiment: AUC (0 to infinity) in CYP2D6-humanized transgenic FVB/N mouse at 20 mg/kg, iv by LC-MS/MS analysis; assay type: ADME, organism-based, Plasma; design: time infinity, dose 20 mg/kg, route intravenous; conditions: in vivo
[4] = Clearance in CYP2D6-humanized transgenic FVB/N mouse at 10 mg/kg, iv by LC-MS/MS analysis; assay type: ADME, organism-based; design: dose 10 mg/kg, route intravenous; conditions: in vivo
[5] = tested on: Mus musculus; experiment: Dose normalized AUC (0 to infinity) in CYP2D6-humanized transgenic FVB/N mouse at 20 mg/kg, iv by LC-MS/MS analysis; assay type: ADME, organism-based; design: dose 20 mg/kg, route intravenous; conditions: in vivo
[6] = tested on: Mus musculus; experiment: AUC (0 to infinity) in wild-type FVB/N mouse at 10 mg/kg, ip by LC-MS/MS analysis; assay type: ADME, organism-based, Plasma; design: time infinity, dose 10 mg/kg, route intraperitoneal; conditions: in vivo
[7] = Tmax in wild-type FVB/N mouse at 20 mg/kg, ip by LC-MS/MS analysis; assay type: ADME, organism-based; design: dose 20 mg/kg, route intraperitoneal; conditions: in vivo
Outline: (§2)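 Male 8-week FVB/N wild-type or CYP2D6-humanized mice given 5-MeO-DMT oxalate in saline i.p. at 10 µL/g body weight. Serum sampled 0-180 min, N = 4 per time point, processed by acetonitrile protein precipitation with internal standard, quantified by LC-MS/MS. Tmax taken as observed from composite mean serum concentration-time data.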

[8] = Ratio of drug level in brain to serum in CYP2D6-humanized transgenic FVB/N mouse at 10 mg/kg, ip by LC-MS/MS analysis; assay type: ADME, organism-based; design: dose 10 mg/kg, route intraperitoneal
Outline: (§3)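 Mice dosed i.p. with 5-MeO-DMT in saline and killed at 20, 30 or 60 min. Brain homogenized in ice-cold saline and extracted liquid-liquid; serum processed by acetonitrile precipitation. Both quantified by LC-MS/MS (brain range 4.1-3000 nM). Ratio is brain over serum concentration at the same time point.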

[9] = tested on: Mus musculus; experiment: Dose normalized AUC (0 to infinity) in CYP2D6-humanized transgenic FVB/N mouse at 10 mg/kg, ip by LC-MS/MS analysis; assay type: ADME, organism-based; design: dose 10 mg/kg, route intraperitoneal; conditions: in vivo
[10] = Toxicity in mouse; assay type: organism-based; conditions: in vivo
[11] = Bioavailability in CYP2D6-humanized transgenic FVB/N mouse at 2 mg/kg, ip by LC-MS/MS analysis; assay type: ADME, organism-based; conditions: in vivo
[12] = tested on: Mus musculus; experiment: Dose normalized AUC (0 to infinity) in wild-type FVB/N mouse at 20 mg/kg, iv by LC-MS/MS analysis; assay type: ADME, organism-based; design: dose 20 mg/kg, route intravenous; conditions: in vivo
[13] = tested on: Mus musculus; experiment: AUC (0 to infinity) in wild-type FVB/N mouse at 20 mg/kg, iv by LC-MS/MS analysis; assay type: ADME, organism-based, Plasma; design: time infinity, dose 20 mg/kg, route intravenous; conditions: in vivo
[14] = Clearance in CYP2D6-humanized transgenic FVB/N mouse at 2 mg/kg, iv by LC-MS/MS analysis; assay type: ADME, organism-based; design: dose 2 mg/kg, route intravenous; conditions: in vivo
[15] = Clearance in wild-type FVB/N mouse at 20 mg/kg, iv by LC-MS/MS analysis; assay type: ADME, organism-based; design: dose 20 mg/kg, route intravenous; conditions: in vivo
[16] = tested on: Mus musculus; experiment: AUC (0 to infinity) in wild-type FVB/N mouse at 20 mg/kg, ip by LC-MS/MS analysis; assay type: ADME, organism-based, Plasma; design: time infinity, dose 20 mg/kg, route intraperitoneal; conditions: in vivo
[17] = tested on: Brain; experiment: Stability in wild-type FVB/N mouse brain at -80 degC; assay type: ADME
Outline: (§4)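 Pilot test of 5-MeO-DMT in mouse brain homogenate (ice-cold saline) stored at -80°C over one year, quantified by LC-MS/MS after liquid-liquid extraction.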

[18] = tested on: Serum; experiment: Drug recovery in CYP2D6-humanized transgenic FVB/N mouse serum by LC-MS/MS analysis; assay type: ADME, cell-free
[19] = Bioavailability in CYP2D6-humanized transgenic FVB/N mouse at 20 mg/kg, ip by LC-MS/MS analysis; assay type: ADME, organism-based; conditions: in vivo
[20] = tested on: Mus musculus; experiment: Dose normalized AUC (0 to infinity) in wild-type FVB/N mouse at 2 mg/kg, iv by LC-MS/MS analysis; assay type: ADME, organism-based; design: dose 2 mg/kg, route intravenous; conditions: in vivo
[21] = Half life in CYP2D6-humanized transgenic FVB/N mouse at 20 mg/kg, iv by LC-MS/MS analysis; assay type: ADME, organism-based; design: dose 20 mg/kg, route intravenous; conditions: in vivo
[22] = Tmax in CYP2D6-humanized transgenic FVB/N mouse at 10 mg/kg, ip by LC-MS/MS analysis; assay type: ADME, organism-based; design: dose 10 mg/kg, route intraperitoneal; conditions: in vivo; outline: as §2
[23] = tested on: Mus musculus; experiment: Dose normalized AUC (0 to infinity) in wild-type FVB/N mouse at 20 mg/kg, ip by LC-MS/MS analysis; assay type: ADME, organism-based; design: dose 20 mg/kg, route intraperitoneal; conditions: in vivo
[24] = Bioavailability in wild-type FVB/N mouse at 10 mg/kg, ip by LC-MS/MS analysis; assay type: ADME, organism-based; conditions: in vivo
[25] = Bioavailability in wild-type FVB/N mouse at 2 mg/kg, ip by LC-MS/MS analysis; assay type: ADME, organism-based; conditions: in vivo
[26] = tested on: Brain; experiment: Stability in CYP2D6-humanized transgenic FVB/N mouse brain at -80 degC; assay type: ADME; outline: as §4
[27] = tested on: Mus musculus; experiment: Dose normalized AUC (0 to infinity) in CYP2D6-humanized transgenic FVB/N mouse at 2 mg/kg, iv by LC-MS/MS analysis; assay type: ADME, organism-based; design: dose 2 mg/kg, route intravenous; conditions: in vivo
[28] = Ratio of drug level in brain to serum in CYP2D6-humanized transgenic FVB/N mouse at 20 mg/kg, ip by LC-MS/MS analysis; assay type: ADME, organism-based; design: dose 20 mg/kg, route intraperitoneal; outline: as §3
[29] = Half life in wild-type FVB/N mouse at 20 mg/kg, iv by LC-MS/MS analysis; assay type: ADME, organism-based; design: dose 20 mg/kg, route intravenous; conditions: in vivo; outline: as §1
[30] = Volume of distribution at steady state in wild-type FVB/N mouse at 20 mg/kg, iv by LC-MS/MS analysis; assay type: ADME, organism-based; design: dose 20 mg/kg, route intravenous; conditions: in vivo, read-out: Vdss; outline: as §1
[31] = Cmax in CYP2D6-humanized transgenic FVB/N mouse at 10 mg/kg, ip by LC-MS/MS analysis; assay type: ADME, organism-based; design: dose 10 mg/kg, route intraperitoneal; conditions: in vivo
[32] = tested on: Mus musculus; experiment: Dose normalized AUC (0 to infinity) in CYP2D6-humanized transgenic FVB/N mouse at 20 mg/kg, ip by LC-MS/MS analysis; assay type: ADME, organism-based; design: dose 20 mg/kg, route intraperitoneal; conditions: in vivo
[33] = Bioavailability in CYP2D6-humanized transgenic FVB/N mouse at 10 mg/kg, ip by LC-MS/MS analysis; assay type: ADME, organism-based; conditions: in vivo
[34] = Clearance in wild-type FVB/N mouse at 2 mg/kg, iv by LC-MS/MS analysis; assay type: ADME, organism-based; design: dose 2 mg/kg, route intravenous; conditions: in vivo
[35] = Cmax in wild-type FVB/N mouse at 10 mg/kg, ip by LC-MS/MS analysis; assay type: ADME, organism-based; design: dose 10 mg/kg, route intraperitoneal; conditions: in vivo

Work on `COc1ccc2[nH]cc(CCN(C)C)c2c1.O=C(O)C(=O)O` yielded a half-life [1] of 9.2 min, a Drug recovery [2] of 62% and an AUC [3] of 866 µmol·min/L. The clearance [4] was 7.2 L/h/kg, the AUC/dose [5] was 9.45 kg·min/L and the AUC [6] was 231 µmol·min/L. It also gave a Tmax [7] of 5 min, a Kp [8] of 1.2 and an AUC/dose [9] of 4.92 kg·min/L. The LD50 [10] was 48 mg/kg, the bioavailability [11] was 42.5% and the AUC/dose [12] was 10 kg·min/L. It also gave an AUC [13] of 920 µmol·min/L, a clearance [14] of 11.4 L/h/kg and a clearance [15] of 6 L/h/kg. The AUC [16] was 654 µmol·min/L, the Stability [17] was greater than 1 yr and the Drug recovery [18] was 62%. It also gave a bioavailability [19] of 65.6%, an AUC/dose [20] of 5.19 kg·min/L and a half-life [21] of 12 min. The Tmax [22] was 5 min, the AUC/dose [23] was 7.13 kg·min/L and the bioavailability [24] was 47.3%. It also gave a bioavailability [25] of 52.2%, a Stability [26] greater than 1 yr and an AUC/dose [27] of 5.36 kg·min/L. The Kp [28] was 3.2, the half-life [29] was 15 min and the Vd [30] was 1.84 L/kg. For the same compound, the Cmax [31] was 8.93 µM, the AUC/dose [32] was 6.2 kg·min/L and the bioavailability [33] was 61%. The clearance [34] was 11.4 L/h/kg and the Cmax [35] was 7 µM.
